GAA850 FXN act: increases GAA850 frataxin promoter reporter activity | AID 540364 | HEK293 lucGAA850 FXN promoter luciferase reporter, 24 h; percent of 10 µM SAHA response | activation, % at 6 µM | hit rate 0.56% among 360,000;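 active = activation above the average of all compounds screened plus 3 SD, cutoff fixed separately per campaign, cut at about 7.5% in these data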;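 note: 0% = DMSO wells and 100% = 10 µM SAHA wells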
HIV Env fusion: blocks HIV Env-driven cell-cell fusion; HeLa-JRFL Env/CEM21 cell fusion, luciferase; hit rate 1.1% among 360,000; inhibition, % at 12.3 µM; AID 651610;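 active = mean replicate inhibition score of at least 50 and every replicate individually at or above 50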;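 note: 0% = plate neutral controls and 100% = maraviroc near 300 nM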
GalR3 antag: blocks the human galanin receptor 3; AID 651719; HEK293 GalR3-CNG cAMP membrane potential fluorescence; galR3 body fused to GalR1 C-terminus; inhibition, % at 3 µM; hit rate 0.44% among 360,000;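 active = inhibition above the screen-wide average plus 3 SD, cut at about 13% in these data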;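 note: forskolin and galanin both at EC90 stimulate the cells; cAMP rise reported by CNG channel membrane potential dye signal; 0% = forskolin plus galanin with DMSO and 100% = forskolin alone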
Target sequence (O60755 1-299 limits assumed): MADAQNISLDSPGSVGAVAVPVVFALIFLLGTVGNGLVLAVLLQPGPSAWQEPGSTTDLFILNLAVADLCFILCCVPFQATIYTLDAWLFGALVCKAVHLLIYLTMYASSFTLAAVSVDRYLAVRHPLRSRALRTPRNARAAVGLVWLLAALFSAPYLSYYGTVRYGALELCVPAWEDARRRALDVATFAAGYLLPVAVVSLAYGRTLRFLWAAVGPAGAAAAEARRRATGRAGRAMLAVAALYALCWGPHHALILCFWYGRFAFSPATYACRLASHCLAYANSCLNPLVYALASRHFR
NR2E3 ag-1: human photoreceptor-specific nuclear receptor agonism; Q9Y5X4; CHO-S Gal4-NCOR/VP16-NR2E3 two-hybrid, luciferase; inhibition of corepressor binding, % at 3.98 µM; hit rate 0.35% among 360,000; AID 602229;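 active = inhibition above the mean of all tested compounds plus 3 SD, cut at about 70% in these data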;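 note: 0% = DMSO with NR2E3 transfected cells and 100% = cells lacking NR2E3 construct; higher means lower luciferase signal from less NR2E3 corepressor binding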
Target sequence (Q9Y5X4 whole entry, looked up, the tested form may be a part): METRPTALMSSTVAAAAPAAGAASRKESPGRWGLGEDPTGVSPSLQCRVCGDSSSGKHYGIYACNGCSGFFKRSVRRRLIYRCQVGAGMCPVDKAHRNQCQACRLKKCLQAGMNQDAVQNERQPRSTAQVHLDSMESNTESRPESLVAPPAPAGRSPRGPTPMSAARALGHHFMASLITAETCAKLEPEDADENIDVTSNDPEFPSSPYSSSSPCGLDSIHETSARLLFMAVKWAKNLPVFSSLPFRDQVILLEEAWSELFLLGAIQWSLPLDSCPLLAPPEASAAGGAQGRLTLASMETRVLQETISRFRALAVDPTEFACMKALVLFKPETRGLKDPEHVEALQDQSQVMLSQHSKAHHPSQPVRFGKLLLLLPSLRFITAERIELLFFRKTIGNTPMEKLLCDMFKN
V-ATPase pHluor: yeast V-ATPase proton transport regulation by pHLuorin; response, % at 10 µM; S. cerevisiae, pHLuorin cytosolic pH fluorescence; hit rate 0.37% among 350,000; AID 504577; in the data active = response mostly above about 7.3%, no sharp cut-off; inactive = mostly below about 5.4%; note: actives read high
NR2E3 ag-2: agonists of human nuclear receptor NR2E3; Q9Y5X4; GST-NR2E3/biotin-RetCOR TR-FRET, 1536-well; inhibition of corepressor binding, % at 4.78 µM; hit rate 0.12% among 320,000;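 active = percent inhibition above the cutoff of mean plus 3 SD of all tested compounds, set per screening campaign, cut at about 20% in these data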;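 note: 0% = DMSO wells and 100% = biotin wells as full block of FRET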
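System: GST-NR2E3 and biotin-RetCOR proteins; probe or stimulus: 7 nM biotin-RetCOR; doses: compound at 4.8 µM, single dose; schedule: Compound–protein incubation for 5 h at 4 °C; detection: time-resolved FRET; read-out: percent inhibition; controls: biotin wells as high control, 0.6% DMSO wells as low control; format: 1536-well plates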
GAA30 FXN cntr: activates GAA30 frataxin promoter, counter-screen for GAA850 activators; shares compounds with GAA850 FXN act; activation, % at 6 µM; HEK293 lucGAA30 FXN promoter luciferase, 24 h; DMSO = 0%, 5 µM ipriflavone = 100%; hit rate 66% among 1,900; AID 588350;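 active = mean activation above the mean of solvent-only control wells plus 3 SD, cut at about 22% in these data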;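 note: counterscreen of GAA850 promoter hits where activity marks nonselective or luminescence artifacts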
FXN GAA850 conf: GAA850 FXN promoter activation confirmation; shares compounds with GAA850 FXN act; hit rate 86% among 1,900; HEK293 lucGAA850 FXN promoter luciferase reporter, 24 h; 100% = activation by SAHA; activation, % at 6 µM;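 active = mean activation above a set limit taken from the primary screen, cut at about 8% in these data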;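 note: 0% = DMSO wells and 100% = 10 µM SAHA wells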
An asterisk follows results filed as active; [ ] = another dose, or the depositor's remark. Shown are actives, neighbours in structure and some others; about 2.2% of the full set was active somewhere.

What do the screens show for `C[C@@H]1CN([C@@H](C)CO)C(=O)c2cccc(NC(=O)Nc3ccc(C(F)(F)F)cc3)c2O[C@H]1CN(C)C(=O)Nc1ccc(C(F)(F)F)cc1`?
HIV Env fusion: 14[16.7 µM]

How did CC(C)c1cn(CC[C@@H]2CC[C@H](N)[C@@H](CO)O2)nn1 do in these assays?
HIV Env fusion: -3[16.7 µM]

Results for CCSc1ccc(-c2cccc([N+](=O)[O-])c2)nn1 ?
GAA850 FXN act: 8.5*; HIV Env fusion: -3; GalR3 antag: 3; NR2E3 ag-1: -63; V-ATPase pHluor: -3; NR2E3 ag-2: 1; GAA30 FXN cntr: 97*; FXN GAA850 conf: 29*

What do the screens show for `O=C(O)c1cccc(N/N=C/c2sc(N3CCOCC3)nc2-c2ccccc2)c1`?
GAA850 FXN act: 11*; GalR3 antag: -7; NR2E3 ag-1: -126; V-ATPase pHluor: 5; NR2E3 ag-2: -4; GAA30 FXN cntr: 133*; FXN GAA850 conf: 39*

How did NNC(=O)c1cccc(COc2ccc3c(c2)CCC3)c1 do in these assays?
GAA850 FXN act: 9.2*; HIV Env fusion: 16; GalR3 antag: 1; NR2E3 ag-1: -208; V-ATPase pHluor: 0; NR2E3 ag-2: 2; GAA30 FXN cntr: 125*; FXN GAA850 conf: 42*

How did CCN(CC)C(=O)c1cc(-c2ccc(Br)cc2)on1 do in these assays?
GAA850 FXN act: 8.0*; HIV Env fusion: -122; GalR3 antag: -6; NR2E3 ag-1: -117; V-ATPase pHluor: -6; NR2E3 ag-2: 5; GAA30 FXN cntr: 111*; FXN GAA850 conf: 40*

How did Nc1ccc(Nc2nc(-c3cc4ccccc4oc3=O)cs2)cc1 do in these assays?
GAA850 FXN act: 9.0*; HIV Env fusion: -73; GalR3 antag: -2; NR2E3 ag-1: -37; V-ATPase pHluor: 3; NR2E3 ag-2: 1; GAA30 FXN cntr: 74*; FXN GAA850 conf: 32*

What do the screens show for `C[C@@H]1CN([C@@H](C)CO)C(=O)Cc2cc(NS(C)(=O)=O)ccc2O[C@@H]1CN(C)Cc1ccccc1`?
HIV Env fusion: 3[16.7 µM]

Results for O=C(Cc1ccncc1)N[C@H]1CC[C@H](CCn2cc(-c3ccccc3F)nn2)O[C@H]1CO ?
HIV Env fusion: 27[16.7 µM]

How did N#C/C(=C\C=C\c1ccccc1[N+](=O)[O-])C(=O)NC1CCCCC1 do in these assays?
GAA850 FXN act: 14*; NR2E3 ag-1: 10; V-ATPase pHluor: 3; NR2E3 ag-2: 1; GAA30 FXN cntr: -34; FXN GAA850 conf: 18*

Results for COC(=O)c1cc(NC(=O)c2ccccc2)c(=O)oc1C ?
GAA850 FXN act: 0; HIV Env fusion: -11; GalR3 antag: -4; NR2E3 ag-1: 8; V-ATPase pHluor: -14; NR2E3 ag-2: 1

What do the screens show for `S=C(Nc1ccccn1)c1ccccn1`?
GAA850 FXN act: 15*; GalR3 antag: -1; NR2E3 ag-1: -18; V-ATPase pHluor: 2; NR2E3 ag-2: -1; GAA30 FXN cntr: 104*; FXN GAA850 conf: 43*

What do the screens show for `Cc1ccc(S(=O)(=O)Nc2cccc3c2O[C@H](CN(C)S(C)(=O)=O)[C@H](C)CN([C@H](C)CO)C3=O)cc1`?
HIV Env fusion: -16[16.7 µM]

How did CN(CC(=O)N1CCN(Cc2ccccc2)CC1)C(=O)Cc1cccc2ccccc12 do in these assays?
GAA850 FXN act: -2; HIV Env fusion: 26; GalR3 antag: -5; NR2E3 ag-1: 15; V-ATPase pHluor: 1; NR2E3 ag-2: 3

How did Cc1ccc2cc(C#N)c(NCCNC(=S)NCCCN(C)C)nc2c1C do in these assays?
GAA850 FXN act: 2; HIV Env fusion: 4; GalR3 antag: -10; NR2E3 ag-1: 7; V-ATPase pHluor: 0; NR2E3 ag-2: -1

What do the screens show for `CC[C@@]12C(=O)N(c3ccc(C)cc3)C(=O)N1[C@H](c1ccc(Br)cc1)[C@@H]1C(=O)N(C(C)(C)C)C(=O)[C@@H]12`?
GAA850 FXN act: 13*; HIV Env fusion: 86*; GalR3 antag: -8; NR2E3 ag-1: 10; V-ATPase pHluor: 5; NR2E3 ag-2: 0; GAA30 FXN cntr: 28*; FXN GAA850 conf: 10*

Results for O=C(NCCN1CCCCC1)[C@H]1[C@H](CO)[C@H]2Cn3c(cccc3=O)[C@H]2N1Cc1ccccn1 ?
HIV Env fusion: -10[16.7 µM]

What do the screens show for `Cc1ccccc1-c1ccc2c(c1)O[C@@H](CN(C)CC1CC1)[C@@H](C)CN([C@H](C)CO)S2(=O)=O`?
HIV Env fusion: 3[16.7 µM]

Results for Cc1cccc(C)c1NC(=O)Cn1c(=O)c2cccn2c2ccccc21 ?
GAA850 FXN act: 1; HIV Env fusion: 14; GalR3 antag: -7; NR2E3 ag-1: -7; V-ATPase pHluor: 1; NR2E3 ag-2: 1

How did COc1cccc2[nH]c3c(N4CCC5(CC4)OCCO5)ncnc3c12 do in these assays?
GAA850 FXN act: 3; HIV Env fusion: -5; GalR3 antag: -3; NR2E3 ag-1: 9; V-ATPase pHluor: 1; NR2E3 ag-2: -3

What do the screens show for `COCC#Cc1ccc2c(c1)O[C@@H](CN(C)C(=O)CN(C)C)[C@@H](C)CN([C@@H](C)CO)S2(=O)=O`?
HIV Env fusion: 10[16.7 µM]

Results for CN1CCN(C(=O)C[C@@H]2CC[C@@H]3[C@H](COC[C@@H](O)CN3C(=O)C3CCOCC3)O2)CC1 ?
HIV Env fusion: -9[16.7 µM]

What do the screens show for `O=C(C[C@H]1C[C@@H]2c3cc(NC(=O)c4ccc5c(c4)OCO5)ccc3O[C@@H]2[C@@H](CO)O1)NCC1CC1`?
HIV Env fusion: -4[16.7 µM]

What do the screens show for `OCCCNc1c2ccccc2nc2ccccc12`?
GAA850 FXN act: 13*; HIV Env fusion: -1; GalR3 antag: -11; NR2E3 ag-1: -37; V-ATPase pHluor: -1; NR2E3 ag-2: -4; GAA30 FXN cntr: -15; FXN GAA850 conf: 119*

What do the screens show for `COCCn1c(SCC(=O)Nc2ccccc2OC)nc2c([nH]c3ccccc32)c1=O`?
GAA850 FXN act: 8.0*; HIV Env fusion: 92*; GalR3 antag: -5; NR2E3 ag-1: -3; V-ATPase pHluor: 0; NR2E3 ag-2: 0; GAA30 FXN cntr: 14; FXN GAA850 conf: 7.9*
